# High-throughput results from PubChem BioAssay.
# TRPC4 PAM – TRPC4 (mouse) allosteric potentiation; Q9QUQ5; HEK293 TRPC4beta/mu-opioid, DAMGO EC20, Fluo-4 Ca2+ flux; hits give high values; B-score at 10 µM; 0.42% of 310,000 active; AID 2227;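 active = B-score of calcium response area above 5 SD of library B-scores, with initial fluorescence ratio within 5 SD of library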
# TRPC4 block – inhibitors of mouse TRPC4 channel; Q9QUQ5; HEK293 TRPC4beta/mu-opioid, DAMGO-evoked Fluo4 calcium flux; hits give low values; B-score at 10 µM; 0.39% of 300,000 active; AID 2247;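 active = B-score over 3 SD under the library average, no early fluorescence shift, positive overall ratio signal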
#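 Assay system: Stable TRPC4beta/mu-opioid receptor HEK293 cells | Reagent: DAMGO in two steps, submaximal then maximal | Compound dosing: Single concentration per test compound | Signal: Fluo4 Ca2+ flux fluorescence | Evaluation: Per-well B score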
# TRPC4 agonist – TRPC4 (mouse) channel activation | 0.49% of 310,000 active | HEK293 TRPC4beta/mu-opioid, Fluo4 calcium fluorescence; hits give high values | B-score at 10 µM | AID 2237;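 active = B-score above 5 SD of library B-scores, and initial fluorescence ratio not above library mean plus 5 SD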;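 note: positive B-score marks a calcium rise read as TRPC4 activation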
#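 Assay system – TRPC4beta and mu-opioid receptor HEK293 stable cells · Measured by – Fluo4 fluorescence, kinetic · Schedule – dye loading 45 min room temperature, 110 s kinetic read · Read-out – B-scored integrated calcium fluorescence ratio · Controls – buffer and maximal DAMGO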
# TRPC6 inh – blocks the mouse TRPC6 cation channel. HEK293-TRPC6, membrane potential dye, ACh-evoked depolarization; hits give low values. 1.1% of 310,000 active. AID 2553. B-score at 10 µM;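 active = B-score under library mean minus 3 SD, initial fluorescence not abnormally high, positive integrated signal ratio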;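 note: B-score derived from integrated fluorescence ratio over the kinetic read; more negative B-score means stronger inhibition of depolarization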
# FID counter – fluorescent intercalator displacement, NS3 helicase counter-screen | DNA fluorescent intercalator displacement, fluorescence | inhibition, % at 7.9 µM | 0.17% of 290,000 active; in the data active = inhibition above about 37%;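 note: higher means more ethidium bromide displaced from hairpin DNA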
# TRPC6 activator – mouse TRPC6 channel activation; HEK293-TRPC6 membrane potential dye fluorescence; hits give high values; Q61143; 0.13% of 310,000 active; B-score at 10 µM;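 active = B-score of the integrated fluorescence ratio above library mean plus 3 SD, and starting fluorescence ratio within library mean plus 5 SD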;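 note: higher score means more depolarization so channel activation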
# TRPC4 spec 2 – second selectivity test of TRPC6 inhibitors: effect on mouse TRPC4; shares compounds with TRPC6 inh; HEK293 TRPC4/MOR, membrane potential dye fluorescence; channel activated by saturating DAMGO dose; inhibition, % at 10 µM; 42% of 920 active;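 active = compounds whose fluorescence signal differed from control wells by over 3 SD, either direction, in both duplicate plates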
# TRPC4 spec – mouse TRPC4 off-target activity of TRPC6 inhibitors | AID 2777 | shares compounds with TRPC6 inh | 61% of 920 active | activity change, negative = inhibition, % at 10 µM | HEK293 TRPC4/mu-opioid, membrane potential fluorescence;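 active = rise or fall in signal beyond 3 SD of buffer-only wells in both replicate plates, either sign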;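 note: integrated kinetic ratio of fluorescence range over baseline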
# HEK293 MPD ctr 2-1 – parental HEK293 nonspecific activity of TRPC6 inhibitors, second screen. signal change vs control, % at 10 µM. parental HEK293 membrane potential dye fluorescence; maximal acetylcholine challenge after compound addition. 31% of 920 active. shares compounds with TRPC6 inh;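 active = membrane potential signal moving either way by over 3 SD of the maximum-effect control, in both duplicate plates, meaning non-specific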
# HEK293 MPD ctr-1 – parental HEK293 nonspecific activity of TRPC6 inhibitors; shares compounds with TRPC6 inh; parental HEK293 membrane potential dye fluorescence; membrane potential signal change, % at 10 µM; 60% of 920 active; AID 2780;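 active = membrane potential signal shifting up or down by more than 3 SD of buffer-only wells, on both duplicate plates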
# HEK293 MPD ctr-2 – counter-screen for TRPC6 modulators: effect in parental HEK293 cells. shares compounds with TRPC6 inh. 51% of 2,400 active. membrane potential signal change, % at 10 µM. membrane potential dye fluorescence;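 active = membrane potential signal moves up or down beyond 5 SD from buffer-only wells, on both duplicate plates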
# HEK293 MPD ctr 2-2 – second counter-screen for TRPC6 modulators: effect in parental HEK293 cells | membrane potential dye fluorescence; after compound, maximal acetylcholine stimulation | inhibition, % at 10 µM | AID 488926 | 14% of 2,400 active | shares compounds with TRPC6 inh;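 active = membrane potential signal drops by more than 5 SD from the mean control signal, in both duplicate plates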
# TRPC4/MOR mod – tests whether TRPC6 modulators also affect mouse TRPC4 | shares compounds with TRPC6 inh | HEK293 TRPC4/mu-opioid, membrane potential fluorescence | percent change from control (negative = decrease, positive = increase), % at 10 µM | 69% of 2,400 active | AID 488927;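 active = membrane potential signal moved up or down beyond 5 SD of buffer control wells, in both duplicate plates, actives on both sides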
# TRPC4 ctr inh 2 – second check of whether TRPC6 modulators also affect mouse TRPC4. 55% of 2,400 active. inhibition, % at 10 µM. shares compounds with TRPC6 inh. HEK293 TRPC4/mu-opioid, membrane potential dye fluorescence; stimulated with maximal-effect DAMGO;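 active = drop in membrane potential signal beyond 5 SD of the control wells in both duplicate plates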;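 note: TRPC4 counter screen for TRPC6 hits run under conditions tuned for TRPC6 not TRPC4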
# TRPC6 block conf – mouse TRPC6 inhibitor confirmation; 43% of 3,300 active; HEK293-TRPC6, membrane potential dye, ACh-evoked depolarization; shares compounds with TRPC6 inh; inhibition, % at 10 µM;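 active = fluorescence ratio falls more than 5 SD below the full-stimulation control mean, in both duplicate runs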;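 note: integrated fluorescence ratio of peak minus minimum over baseline after agonist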
# TRPC6 act conf – mouse TRPC6 activator confirmation; AID 488961; 11% of 2,800 active; shares compounds with TRPC6 inh; activation, % at 10 µM; HEK293-TRPC6 membrane potential dye fluorescence, FDSS;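 active = ratio signal rise beyond 5 SD above unstimulated control wells' mean, seen in both duplicate runs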
# Numbers stand for hits; n = inactive; x = no result given. An excerpt weighted towards active compounds, which were near 2.3% of everything screened.
SMILES,TRPC4 PAM,TRPC4 block,TRPC4 agonist,TRPC6 inh,FID counter,TRPC6 activator,HEK293 MPD ctr-2,HEK293 MPD ctr 2-2,TRPC4/MOR mod,TRPC4 ctr inh 2,TRPC6 block conf,TRPC6 act conf,others
C#CCn1cc(/C=N/Nc2nc3ccccc3[nH]2)c2ccccc21,n,n,n,-7.8,n,n,-190%,80%,-40%,91%,74%,n,
NC1=NC(=Nc2ccc(Br)cc2)c2ccccc21,n,n,n,-5,n,n,n,n,-17%,40%,n,n,
Cc1ccc(CN2C3=NCCCN3c3ccccc32)cc1,x,x,x,x,n,x,x,x,x,x,x,x,
Oc1ccc(Cl)cc1Cc1cc(Cl)ccc1O,n,n,n,-5.1,n,n,n,69%,-12%,63%,66%,n,
COc1ccc(C(=O)N2CCNC(=O)C2CC(=O)Nc2cc(Cl)ccc2OC)cc1 (configuration not stated),n,n,n,n,n,n,x,x,x,x,x,x,
CC1O[C@@H](O[C@H](C)CC[C@@H](C)O)C(O)C[C@H]1O (some centres not stated),n,n,n,n,x,n,x,x,x,x,x,x,
CCOc1ccccc1N(C)S(=O)(=O)c1ccc2c(c1)N(C(C)=O)CCO2,n,n,n,n,n,n,x,x,x,x,x,x,
CC(C)(C)c1ccc(C(=O)NCC(=O)N2CCCCCC2)cc1,n,n,n,n,n,n,x,x,x,x,x,x,
Cc1cc2c3c([nH]c2cc1S(=O)(=O)NCc1ccc(CN2CCCCCC2)o1)CCCC3=O,n,n,n,n,n,n,x,x,x,x,x,x,
CC1=Nc2ccc(C)c3nc(C)cc(c23)N1c1ccc(C)cc1,n,n,n,-13,n,n,-157%,88%,-33%,82%,87%,n,
COc1cccc2sc(N(CCN(C)C)C(=O)c3ccc4c(c3)CCCC4)nc12,n,n,n,-6.4,n,n,-111%,98%,-34%,94%,86%,n,
Cc1ccc(C(=O)N(CCc2ccccc2)Cc2ccccc2)cc1S(=O)(=O)N1CCCCC1,n,n,n,n,x,n,x,x,x,x,x,x,
O=S(=O)(NCCNc1ncc(C(F)(F)F)cc1Cl)C(F)(F)F,n,n,n,-5.3,n,n,n,n,14%,32%,50%,n,
COC(=O)c1ccccc1Nc1ccnc(Cl)n1,n,n,n,n,x,n,x,x,x,x,x,x,
O=C(CCS(=O)(=O)c1ccccc1Cl)NCCC1=CCCCC1,n,n,n,n,n,n,x,x,x,x,x,x,
N=c1c(C(=O)NCCN2CCOCC2)cc2c(=O)n3ccccc3nc2n1Cc1ccc(F)cc1,n,n,n,-7.7,n,n,-74%,90%,-17%,45%,56%,n,
Clc1ccc2c(NCc3ccccc3)ccnc2c1,n,n,n,-5.5,n,n,-98%,n,-23%,78%,38%,n,
O=C1CCC(C(=O)N2CCCC(N3CCN(c4cccc(C(F)(F)F)c4)CC3)C2)=NN1 (configuration not stated),n,n,n,n,n,n,x,x,x,x,x,x,
NS(=O)(=O)c1ccc(NN=C2CCN(Cc3ccccc3)CC2)c([N+](=O)[O-])c1,17,n,n,-5.72,n,n,n,n,n,n,n,n,
O=C(Nc1cccc(-n2cnnn2)c1)c1cnccc1Cl,n,n,n,n,n,n,x,x,x,x,x,x,
CC(C)(C)N(NS(=O)(=O)c1ccc(F)cc1)c1ccccc1,n,n,n,n,n,n,x,x,x,x,x,x,
CN1C(=O)CS/C1=N\NC(=O)COc1cccc2cccnc12,n,n,n,-5.9,n,n,-230%,n,-42%,n,n,n,
COc1ccc(CCNC(=O)COc2ccc(S(=O)(=O)N3CCOCC3)cc2C)cc1,n,n,n,n,n,n,x,x,x,x,x,x,
O=C(N/N=C/c1ccccc1)NC1CCCCC1,n,n,n,n,n,n,x,x,x,x,x,x,
COc1cc(OC)c(OC)cc1/C=N/Nc1ncnc2c1[nH]c1ccccc12,n,n,n,n,n,n,x,x,x,x,x,x,
SMILES,TRPC4 PAM,TRPC4 block,TRPC4 agonist,TRPC6 inh,FID counter,TRPC6 activator,HEK293 MPD ctr-2,HEK293 MPD ctr 2-2,TRPC4/MOR mod,TRPC4 ctr inh 2,TRPC6 block conf,TRPC6 act conf,others
Cc1ccc(Nc2cc(C)nc3c(C)cccc23)cc1,n,-7,n,-6.8,n,n,x,x,x,x,98%,n,TRPC4 spec 2=20%;TRPC4 spec=n;HEK293 MPD ctr 2-1=22%;HEK293 MPD ctr-1=-196%
CCOc1ccc(OCCC(=O)N(CCCOC)c2c(N)n(Cc3ccccc3)c(=O)[nH]c2=O)cc1,n,n,n,n,x,n,x,x,x,x,x,x,
CC(=O)c1ccc(Nc2cc(C)nc3c(C)cccc23)cc1,n,n,n,-5.7,n,n,-82%,64%,-22%,54%,n,n,
N/C(=N\OC(=O)c1ccc(Cl)cc1)c1[nH]ncc1Br,n,n,n,n,n,n,x,x,x,x,x,x,
CCOc1ccc2c(c1)-c1c(ssc1=S)C(C)(C)N2,n,n,n,-5.3,n,n,n,n,-22%,64%,n,n,
COc1ccc(-n2c(SCCNCCO)nc3sc4c(c3c2=O)CCCC4)cc1,n,n,n,-5.15,n,n,-142.0%,n,-34.5%,74.0%,51.5%,n,
